From ChEMBL document CHEMBL4725346, “Syntheses and Evaluation of New Bisacridine Derivatives for Dual Binding of G-Quadruplex and i-Motif in Regulating Oncogene c-myc Expression” (J Med Chem, 2020)
Activity calls are given as the source filed them. The rule behind the calls is not given here.

Columns and labels:
[1] = Binding affinity to 5'-biotin labeled c-myc promoter i-motif DNA Py33 (unknown origin) by surface plasmon resonance method
Summary of the method: (§1)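 SPR: 5'-biotin DNA diluted to 1 μM and captured (1000 RU) on a sensor chip, with a blank cell as reference. Running buffers: Py33 in 20 mM MES pH 5.8, 100 mM KCl, 0.05% Tween-20; Pu27 and duplex in 50 mM Tris-HCl pH 7.4, 100 mM KCl. Six ligand concentrations serially diluted from DMSO stock. Association 260 s, dissociation 300 s at 25 °C; NaOH regeneration; blank sensorgrams subtracted.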

[2] = biological target: Quadruplex DNA; assay: Binding affinity to 5'-biotin labeled c-myc promoter G-quadruplex DNA Pu27 (unknown origin) by surface plasmon resonance method; format: nucleic-acid assay; summary of the method: as §1
[3] = Stabilization of c-myc promoter i-motif DNA Py33 (unknown origin) assessed as decrease in positive peak intensity at pH 5.5 measured at 288 nanometer by CD spectroscopy
Summary of the method: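 Py33 at 1 µM in 1× BPES pH 5.5 (pH 6.8 random-coil reference), with or without ligand. Annealed at 95 °C for 5 min, cooled, kept at 4 °C overnight. CD spectra in a 4 mm cuvette over 230–350 nm, three scans averaged, buffer-corrected; peaks followed at 288 and 260 nm.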

[4] = tested on: Quadruplex DNA; assay: Stabilization of c-myc promoter G-quadruplex DNA Pu27 (unknown origin) assessed as effect on melting temperature at 5 uM by CD spectroscopy; format: nucleic-acid assay
Summary of the method: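 CD melting: Pu27 diluted to 1 µM in 10 mM Tris-HCl, 5 mM KCl, pH 7.4, with or without ligand. Annealed at 95 °C for 5 min, slowly cooled, then heated at 1 °C/min while monitoring 260 nm. Tm obtained by curve fitting.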

[5] = Stabilization of c-myc promoter i-motif DNA Py33 (unknown origin) by 1H NMR spectra analysis
Summary of the method: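 1D ¹H NMR titration with water suppression at 25 °C on a 600 MHz spectrometer. DNA at 0.5 mM in 10% D₂O/90% H₂O: Pu27 in 10 mM Tris-HCl pH 7.4, Py33 in 1× BPES pH 6.4. Annealed at 95 °C for 5 min before titration; ligand stock in d₆-DMSO.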

[6] = tested on: A-375; assay: Antiproliferative activity against human A-375 cells after 48 hrs by MTT assay; format: functional, cell-based; conditions: A-375, 48 h
Summary of the method: (§2)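 Cells seeded at 5.0×10^3 per well, pre-incubated 12 h at 37 °C, 5% CO2, then exposed to compounds for 48 h; DMSO-only control. MTT (2.5 mg/mL) added for 4 h, formazan dissolved in DMSO, absorbance at 570 nm. Each dose tested in triplicate; IC50 from percentage survival relative to negative control.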

[7] = tested on: A549; assay: Antiproliferative activity against human A549 cells after 48 hrs by MTT assay; format: functional, cell-based; conditions: A549, 48 h; summary of the method: as §2
[8] = tested on: HCT-116; assay: Antiproliferative activity against human HCT-116 cells after 48 hrs by MTT assay; format: functional, cell-based; conditions: HCT-116, 48 h; summary of the method: as §2
[9] = tested on: Quadruplex DNA; assay: Binding affinity to c-myc wild-type promoter G-quadruplex/i-motif (unknown origin) expressed in human SiHa cells assessed as reduction in c-myc transcription by measuring decrease in ratio of renilla/firefly luciferase activity at 1/3 IC50 after 48 hrs by dual-luciferase reporter assay; format: cell-based
Summary of the method: (§3)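 SiHa cells transfected with 200 ng psiCHECK2 plasmid carrying wild-type, mutant or deleted c-myc promoter. Compounds added 8 h after transfection, then incubated 48 h at 37 °C. Cells washed with ice-cold PBS; Renilla/firefly activity ratio read by dual-luciferase assay.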

[10] = tested on: Quadruplex DNA; assay: Binding affinity to c-myc wild-type promoter G-quadruplex/i-motif (unknown origin) expressed in human SiHa cells assessed as reduction in c-myc transcription by measuring decrease in ratio of renilla/firefly luciferase activity after 48 hrs by dual-luciferase reporter assay; format: cell-based; conditions: dose microM 0.025-0.1, time 48.0 hrs; summary of the method: as §3
[11] = tested on: Quadruplex DNA; assay: Binding affinity to c-myc promoter G-quadruplex/i-motif in human SiHa cells assessed as reduction in c-myc mRNA level at 5 uM incubated for 24 hrs by qRT-PCR analysis; format: cell-based; set-up: scale not given: the % may be the effect or the level left
[12] = tested on: Quadruplex DNA; assay: Binding affinity to c-myc promoter G-quadruplex/i-motif in human CA46 cells assessed as reduction in c-myc mRNA transcription at 0.16 to 2.5 uM incubated for 24 hrs; format: cell-based; conditions: dose microM 0.16-2.5, time 24.0 hrs
[13] = tested on: SiHa; assay: Induction of cell cycle arrest in human SiHa cells assessed as accumulation of cells at S phase at 0.15 uM after 24 hrs by propidium iodide staining based flow cytometry (reference value: 17.74%); format: functional
[14] = tested on: SiHa; assay: Induction of apoptosis in human SiHa cells assessed as early apoptotic cells at 0.6 uM after 24 hrs by annexin V/FITC-propidium iodide staining-based flow cytometric method ( Rvb = 0.3%); format: functional
[15] = tested on: SiHa; assay: Induction of apoptosis in human SiHa cells assessed as necrotic cells at 0.6 uM after 24 hrs by annexin V/FITC-propidium iodide staining-based flow cytometric method ( Rvb = 0.1%); format: functional
[16] = tested on: SiHa; assay: Induction of apoptosis in human SiHa cells assessed as late apoptotic cells at 1.2 uM after 24 hrs by annexin V/FITC-propidium iodide staining-based flow cytometric method ( Rvb = 0.4%); format: functional
[17] = tested on: SiHa; assay: Induction of apoptosis in human SiHa cells assessed as early apoptotic cells at 2.4 uM after 24 hrs by annexin V/FITC-propidium iodide staining-based flow cytometric method ( Rvb = 0.3%); format: functional
[18] = tested on: SiHa; assay: Induction of apoptosis in human SiHa cells assessed as late apoptotic cells at 2.4 uM after 24 hrs by annexin V/FITC-propidium iodide staining-based flow cytometric method ( Rvb = 0.4%); format: functional
[19] = tested on: Raji; assay: Induction of apoptosis in human Raji cells at 0.6 to 2.4 uM after 24 hrs by propidium iodide staining based flow cytometry; format: functional, cell-based; conditions: dose microM 0.6-2.4, time 24.0 hrs
[20] = tested on: CA46; assay: Antiproliferative activity against human CA46 cells after 48 hrs by MTT assay; format: functional, cell-based
[21] = tested on: CA46; assay: Induction of cell cycle arrest in human CA46 cells assessed as accumulation of cells at G2/M phase at 0.15 to 0.6 uM after 24 hrs by propidium iodide staining based flow cytometry; format: functional; conditions: dose microM 0.15-0.6, time 24.0 hrs
[22] = Toxicity in BALB/c nude mouse xenografted with human SiHa cells assessed as effect on spleen weight at 15 mg/kg, ip administered once per 2 days for 18 days; format: organism-based; conditions: in vivo, 432 h, time 18 day
Summary of the method: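 SiHa tumour fragments passaged from donor mice implanted in the underarm of female BALB/c nude mice (six per group). Compound given at 15 mg/kg ip once every two days for 18 days, with saline and cisplatin 0.2 mg/kg control groups. Body weight recorded every two days; at day 18 mice were sacrificed and organs weighed.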

[23] = Binding affinity to 5'-biotin labeled c-myc promoter i-motif DNA Py33 (unknown origin) by UV titration method

- Kd [1]: 2400 nM
- Kd [2]: 7700 nM
- Activity [3]: Active
- Activity [4]: Active
- Activity [5]: Active
- IC50 [6]: 280 nM
- IC50 [7]: 180 nM
- IC50 [8]: 150 nM
- Activity [23]: Active
SMILES: Cc1ccc2nc3ccc(C)cc3c(NCCCNCCNCCCNc3c4cc(C)ccc4nc4ccc(C)cc34)c2c1
- Activity [9]: Active
- Activity [10]: Dose-dependent effect
- Activity [11]: < 92.7%
- Activity [12]: inactive
- Activity [13]: 16.96%
- Activity [14]: 18.1%
- Activity [15]: 0.5%
- Activity [16]: 18.7%
- Activity [17]: 55.4%
- Activity [18]: 27.5%
- Activity [19]: Active
- Activity [20]: inactive
- Activity [21]: inactive
- Activity [22]: Non-Toxic
